Data published in ChEMBL document CHEMBL4706730, “A Set of Highly Sensitive Sirtuin Fluorescence Probes for Screening Small-Molecular Sirtuin Defatty-Acylase Inhibitors” (ACS Med Chem Lett, 2021).
pIC50: −log10 of the molar value. Activity calls are given as the source filed them. No cut-off for these calls is given here.

Tests used:
[1] = biological target: T1, NAD-dependent protein deacetylase sirtuin-2 (Homo sapiens, UniProt Q8IXJ6); assay: (§1) Inhibition of 5-(3-((1r,4r)-4-((5S,8S,11S,14S,17S,20S,29S)-11-((1H-imidazol-4-yl)methyl)-1,33-diamino-5-carbamoyl-17-(4-(4-(4-((4-(dimethylamino)phenyl)diazenyl)phenyl)butanamido)butyl)-8,14-bis(3-guanidinopropyl)-20-methyl-7,10,13,16,19,22,25,28-octaoxo-6,9,12,15,18,21,24,27-octaazatritriacontan-29-ylcarbamoyl)cyclohexyl)thioureido)-2-(6-hydroxy-3-oxo-3H-xanthen-9-yl)benzoic acid binding to SIRT2 (unknown origin) measured after 2 hrs in presence of NAD+ by fluorometric method
T1 sequence (Q8IXJ6 whole entry): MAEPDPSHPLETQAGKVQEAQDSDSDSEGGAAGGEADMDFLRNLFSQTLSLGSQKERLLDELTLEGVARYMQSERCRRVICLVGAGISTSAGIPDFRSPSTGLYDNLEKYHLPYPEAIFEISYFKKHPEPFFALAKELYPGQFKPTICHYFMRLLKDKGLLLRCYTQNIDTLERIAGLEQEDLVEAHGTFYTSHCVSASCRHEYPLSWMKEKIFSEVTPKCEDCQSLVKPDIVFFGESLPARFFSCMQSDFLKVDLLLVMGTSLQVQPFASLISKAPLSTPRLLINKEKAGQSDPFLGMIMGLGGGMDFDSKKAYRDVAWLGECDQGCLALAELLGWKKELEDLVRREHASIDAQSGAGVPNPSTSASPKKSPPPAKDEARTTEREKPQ
Method in brief: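 The second screen used the same SIRT2 one-step FRET probe conditions, validated at 2.92 nM SIRT2. Compounds were tested over a range of concentrations to check dose-dependency, and the IC50 was derived from the dose–response curve.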

[2] = biological target: T2, NAD-dependent protein deacetylase sirtuin-2 (Homo sapiens) (UniProt Q8IXJ6); assay: as §1, with “origin) at 10 uM” for “origin)”, “method relative to control” for “method”
T2 sequence (whole entry): T1 sequence (Q8IXJ6 whole entry)
Method in brief: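 In the primary library screen, 384-well plates held SIRT2 with the Dabcyl-BH/H4K16 one-step FRET probe. Each compound was tested at 10 μM with 0.5% DMSO, and inhibition was taken from the fluorescence signal.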

[3] = biological target: T2, NAD-dependent protein deacetylase sirtuin-2 (Homo sapiens); assay: (§2) Inhibition of p53(Myr)-AMC binding to SIRT2 (unknown origin) incubated for 3 hrs in presence of NAD+ followed by trypsin addition and measured at 5 mins interval for 20 mins by fluorometric method; details: time 200.0 min
[4] = biological target: T1, NAD-dependent protein deacetylase sirtuin-2; assay: as §2
[5] = biological target: T3, NAD-dependent protein deacetylase sirtuin-1 (Homo sapiens) (UniProt Q96EB6); assay: as §1, with “SIRT1” for “SIRT2”, “origin) at 50 uM” for “origin)”
T3 sequence (whole entry): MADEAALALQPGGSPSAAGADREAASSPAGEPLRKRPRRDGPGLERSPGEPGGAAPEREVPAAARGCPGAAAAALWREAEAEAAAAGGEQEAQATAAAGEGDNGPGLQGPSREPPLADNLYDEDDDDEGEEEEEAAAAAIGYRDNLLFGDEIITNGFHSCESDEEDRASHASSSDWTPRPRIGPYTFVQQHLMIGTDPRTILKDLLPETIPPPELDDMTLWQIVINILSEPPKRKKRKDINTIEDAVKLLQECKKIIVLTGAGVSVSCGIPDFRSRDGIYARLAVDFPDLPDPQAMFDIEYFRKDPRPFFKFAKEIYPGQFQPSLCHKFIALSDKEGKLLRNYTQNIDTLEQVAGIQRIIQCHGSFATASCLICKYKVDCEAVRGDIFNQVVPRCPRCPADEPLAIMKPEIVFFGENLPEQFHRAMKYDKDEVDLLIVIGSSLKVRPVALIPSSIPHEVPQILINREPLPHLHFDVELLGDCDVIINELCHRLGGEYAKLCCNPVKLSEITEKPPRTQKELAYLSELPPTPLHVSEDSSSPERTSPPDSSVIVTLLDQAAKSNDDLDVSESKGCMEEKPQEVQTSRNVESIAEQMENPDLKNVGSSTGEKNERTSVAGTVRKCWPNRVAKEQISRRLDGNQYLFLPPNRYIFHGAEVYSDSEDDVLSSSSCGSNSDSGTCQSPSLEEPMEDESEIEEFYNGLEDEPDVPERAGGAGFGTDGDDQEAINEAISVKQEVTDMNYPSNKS

[6] = biological target: T4, NAD-dependent protein deacetylase sirtuin-3, mitochondrial (Homo sapiens) (UniProt Q9NTG7); assay: as §1, with “SIRT3” for “SIRT2”, “origin) at 50 uM” for “origin)”
T4 sequence (whole entry): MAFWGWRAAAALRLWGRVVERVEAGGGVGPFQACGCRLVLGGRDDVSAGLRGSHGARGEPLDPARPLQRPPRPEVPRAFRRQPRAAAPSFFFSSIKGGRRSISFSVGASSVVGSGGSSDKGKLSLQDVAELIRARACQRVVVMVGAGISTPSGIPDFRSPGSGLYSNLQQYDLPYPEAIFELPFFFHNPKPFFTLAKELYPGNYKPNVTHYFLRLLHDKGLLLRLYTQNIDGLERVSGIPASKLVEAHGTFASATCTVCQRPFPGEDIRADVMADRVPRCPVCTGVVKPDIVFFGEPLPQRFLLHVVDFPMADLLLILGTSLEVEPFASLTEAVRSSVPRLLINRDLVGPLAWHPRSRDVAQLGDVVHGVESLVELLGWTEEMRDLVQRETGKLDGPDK

[7] = biological target: NAD-dependent protein deacylase sirtuin-6 (Homo sapiens) (UniProt Q8N6T7); assay: Inhibition of 5-[[(1r,4r)-4-[[(1S)-4-amino-1-[[(1S,2R)-1-[[(1S)-2-[[(1S)-1-[[(1S)-1-[[(1S)-2-[[(1S,2R)-1-[[2-(carboxymethylamino)-2-oxoethyl]carbamoyl]-2-hydroxypropyl]amino]-1-(hydroxymethyl)-2-oxoethyl]carbamoyl]-5-[3-[N-methyl-4-[(4-nitrophenyl)azo]anilino]propanoylamino]pentyl]carbamoyl]-4-guanidinobutyl]amino]-1-methyl-2-oxoethyl]carbamoyl]-2-hydroxypropyl]carbamoyl]-4-oxobutyl]carbamoyl]cyclohexyl]carbamothioylamino]-2-(3-hydroxy-6-oxoxanthen-9-yl)benzoic acid binding to SIRT6 (unknown origin) at 50 uM measured after 2 hrs in presence of NAD+ by fluorometric method
NAD-dependent protein deacylase sirtuin-6 (Homo sapiens), sequence (Q8N6T7 whole entry): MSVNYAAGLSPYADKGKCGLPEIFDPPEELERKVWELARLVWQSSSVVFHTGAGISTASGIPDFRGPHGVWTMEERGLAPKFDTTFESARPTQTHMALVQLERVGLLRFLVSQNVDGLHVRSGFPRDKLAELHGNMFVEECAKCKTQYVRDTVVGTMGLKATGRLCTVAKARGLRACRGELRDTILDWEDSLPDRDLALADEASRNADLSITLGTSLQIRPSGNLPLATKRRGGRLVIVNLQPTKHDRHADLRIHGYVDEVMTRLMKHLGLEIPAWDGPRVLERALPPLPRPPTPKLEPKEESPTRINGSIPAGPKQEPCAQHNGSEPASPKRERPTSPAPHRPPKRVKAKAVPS

[8] = biological target: T1, NAD-dependent protein deacetylase sirtuin-2; assay: Inhibition of SIRT2 deacetylation activity (unknown origin) using FLUOR DE LYS SIRT2 peptide as substrate incubated for 2 hrs in presence of NAD+ measured at 5 mins interval for 20 mins by fluorescence assay

pIC50 [1]: 4.32
inhibition [2]: > 35%
inhibition [3]: Dose-dependent effect
pIC50 [4]: 4.35
inhibition [5]: inactive
inhibition [6]: inactive
inhibition [7]: inactive
pIC50 [8]: 5.29
SMILES: CCOC(=O)C[C@@H]1C[C@@H](C(C)C)[C@H](CNC(=O)c2cncnc2)C=C1C
